# Experimental data reported in ChEMBL document CHEMBL1139437, “Design, synthesis, and preliminary pharmacological evaluation of 4-aminopiperidine derivatives as N-type calcium channel blockers active on pain and neuropathic pain” (J Med Chem, 2004).
# How the values were obtained:
# Mus musculus [1] = assay: Analgesic activity was evaluated in mouse hotplate test; expressed as licking latency after 15 min of treatment at a dose of 25 ug intracerebroventricularly; format: functional
# Summary of the method: (§1)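 Male Swiss albino mice (23-30 g); icv injection of 5 μL (saline or H2O/DMSO 2:1) under brief anaesthesia. Paw-licking latency (s) on hot plate read before injection and every 15 min up to 60 min. Mice with pretest latency below 12 or over 18 s excluded; cutoff 45 s. Statistics against saline- or vehicle-treated controls.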
# Rattus norvegicus [2] = assay: Antihyperalgesic activity was evaluated in rat (sn) paw pressure test after 30 min at a dose of 50 ug intracerebroventricularly
# Mus musculus [3] = assay: Analgesic activity was evaluated in mouse hotplate test; expressed as licking latency after 45 min of treatment at a dose of 50 ug intracerebroventricularly; format: functional; summary of the method: as §1
# Rattus norvegicus [4] = assay: Antihyperalgesic activity was evaluated in rat (dx) paw pressure test after 30 min at a dose of 50 ug intracerebroventricularly
# Mus musculus [5] = assay: Analgesic activity was evaluated in mouse hotplate test; expressed as licking latency after 15 min of treatment at a dose of 50 ug intracerebroventricularly; format: functional; summary of the method: as §1
# Mus musculus [6] = assay: Percentage analgesic efficacy when compared to morphine at 50 ug intracerebroventricularly; format: functional
# Summary of the method: (§2)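 Male Swiss albino mice, hot-plate test, paw-licking latency; pretest 12–18 s required, cutoff 45 s. Icv injection of 5 μL under brief anaesthesia, in saline or H2O/DMSO 2:1, at maximal soluble dose. Latency read before and every 15 min after dosing. Efficacy = (peak latency − pretest) as % of the same value for morphine 10 μg/mouse icv; non-significant effects scored 0.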
# Mus musculus [7] = assay: Analgesic activity was evaluated in mouse hotplate test; expressed as licking latency after 45 min of treatment at a dose of 25 ug intracerebroventricularly; format: functional; summary of the method: as §1
# Mus musculus [8] = assay: Analgesic activity was evaluated in mouse hotplate test; expressed as licking latency after 30 min of treatment at a dose of 25 ug intracerebroventricularly; format: functional; summary of the method: as §1
# Mus musculus [9] = assay: Percentage analgesic efficacy when compared to morphine at 10 ug intracerebroventricularly; format: functional; summary of the method: as §2
# Rattus norvegicus [10] = assay: Antihyperalgesic activity was evaluated in rat (sn) paw pressure test after 60 min at a dose of 50 ug intracerebroventricularly
# Mus musculus [11] = assay: Analgesic activity was evaluated in mouse hotplate test; expressed as licking latency before treatment at a dose of 25 ug intracerebroventricularly; format: functional; summary of the method: as §1
# Mus musculus [12] = assay: (§3) Analgesic activity was evaluated in mouse hotplate test; expressed as licking latency after 30 min of treatment at a dose of 10 ug intracerebroventricularly; format: functional; summary of the method: as §1
# Rattus norvegicus [13] = assay: Antihyperalgesic activity was evaluated in rat (dx) paw pressure test after 60 min at a dose of 50 ug intracerebroventricularly
# Mus musculus [14] = assay: (§4) Analgesic activity was evaluated in mouse hotplate test; expressed as licking latency after 15 min of treatment at a dose of 10 ug intracerebroventricularly; format: functional; summary of the method: as §1
# Rattus norvegicus [15] = assay: Antihyperalgesic activity was evaluated in rat (sn) paw pressure test after 45 min at a dose of 50 ug intracerebroventricularly
# Rattus norvegicus [16] = assay: Antihyperalgesic activity was evaluated in rat (dx) paw pressure test after 45 min at a dose of 50 ug intracerebroventricularly
# Mus musculus [17] = assay: Analgesic activity was evaluated in mouse hotplate test; expressed as licking latency after 30 min of treatment at a dose of 50 ug intracerebroventricularly; format: functional; summary of the method: as §1
# Mus musculus [18] = assay: (§5) Analgesic activity was evaluated in mouse hotplate test; expressed as licking latency after 45 min of treatment at a dose of 10 ug intracerebroventricularly; format: functional; summary of the method: as §1
# Mus musculus [19] = assay: Analgesic activity was evaluated in mouse hotplate test; expressed as licking latency before treatment at a dose of 10 ug intracerebroventricularly; format: functional; summary of the method: as §1
# [20] = molecular target: Voltage-dependent N-type calcium channel subunit alpha-1B (Rattus norvegicus) (UniProt Q02294); assay: In vitro antagonism of N-type calcium channels expressed in PC12 cells was determined as the increase in intracellular calcium influx in the presence of 10 uM nifedipine
# Chain of Voltage-dependent N-type calcium channel subunit alpha-1B (Rattus norvegicus) (Q02294 whole entry, looked up): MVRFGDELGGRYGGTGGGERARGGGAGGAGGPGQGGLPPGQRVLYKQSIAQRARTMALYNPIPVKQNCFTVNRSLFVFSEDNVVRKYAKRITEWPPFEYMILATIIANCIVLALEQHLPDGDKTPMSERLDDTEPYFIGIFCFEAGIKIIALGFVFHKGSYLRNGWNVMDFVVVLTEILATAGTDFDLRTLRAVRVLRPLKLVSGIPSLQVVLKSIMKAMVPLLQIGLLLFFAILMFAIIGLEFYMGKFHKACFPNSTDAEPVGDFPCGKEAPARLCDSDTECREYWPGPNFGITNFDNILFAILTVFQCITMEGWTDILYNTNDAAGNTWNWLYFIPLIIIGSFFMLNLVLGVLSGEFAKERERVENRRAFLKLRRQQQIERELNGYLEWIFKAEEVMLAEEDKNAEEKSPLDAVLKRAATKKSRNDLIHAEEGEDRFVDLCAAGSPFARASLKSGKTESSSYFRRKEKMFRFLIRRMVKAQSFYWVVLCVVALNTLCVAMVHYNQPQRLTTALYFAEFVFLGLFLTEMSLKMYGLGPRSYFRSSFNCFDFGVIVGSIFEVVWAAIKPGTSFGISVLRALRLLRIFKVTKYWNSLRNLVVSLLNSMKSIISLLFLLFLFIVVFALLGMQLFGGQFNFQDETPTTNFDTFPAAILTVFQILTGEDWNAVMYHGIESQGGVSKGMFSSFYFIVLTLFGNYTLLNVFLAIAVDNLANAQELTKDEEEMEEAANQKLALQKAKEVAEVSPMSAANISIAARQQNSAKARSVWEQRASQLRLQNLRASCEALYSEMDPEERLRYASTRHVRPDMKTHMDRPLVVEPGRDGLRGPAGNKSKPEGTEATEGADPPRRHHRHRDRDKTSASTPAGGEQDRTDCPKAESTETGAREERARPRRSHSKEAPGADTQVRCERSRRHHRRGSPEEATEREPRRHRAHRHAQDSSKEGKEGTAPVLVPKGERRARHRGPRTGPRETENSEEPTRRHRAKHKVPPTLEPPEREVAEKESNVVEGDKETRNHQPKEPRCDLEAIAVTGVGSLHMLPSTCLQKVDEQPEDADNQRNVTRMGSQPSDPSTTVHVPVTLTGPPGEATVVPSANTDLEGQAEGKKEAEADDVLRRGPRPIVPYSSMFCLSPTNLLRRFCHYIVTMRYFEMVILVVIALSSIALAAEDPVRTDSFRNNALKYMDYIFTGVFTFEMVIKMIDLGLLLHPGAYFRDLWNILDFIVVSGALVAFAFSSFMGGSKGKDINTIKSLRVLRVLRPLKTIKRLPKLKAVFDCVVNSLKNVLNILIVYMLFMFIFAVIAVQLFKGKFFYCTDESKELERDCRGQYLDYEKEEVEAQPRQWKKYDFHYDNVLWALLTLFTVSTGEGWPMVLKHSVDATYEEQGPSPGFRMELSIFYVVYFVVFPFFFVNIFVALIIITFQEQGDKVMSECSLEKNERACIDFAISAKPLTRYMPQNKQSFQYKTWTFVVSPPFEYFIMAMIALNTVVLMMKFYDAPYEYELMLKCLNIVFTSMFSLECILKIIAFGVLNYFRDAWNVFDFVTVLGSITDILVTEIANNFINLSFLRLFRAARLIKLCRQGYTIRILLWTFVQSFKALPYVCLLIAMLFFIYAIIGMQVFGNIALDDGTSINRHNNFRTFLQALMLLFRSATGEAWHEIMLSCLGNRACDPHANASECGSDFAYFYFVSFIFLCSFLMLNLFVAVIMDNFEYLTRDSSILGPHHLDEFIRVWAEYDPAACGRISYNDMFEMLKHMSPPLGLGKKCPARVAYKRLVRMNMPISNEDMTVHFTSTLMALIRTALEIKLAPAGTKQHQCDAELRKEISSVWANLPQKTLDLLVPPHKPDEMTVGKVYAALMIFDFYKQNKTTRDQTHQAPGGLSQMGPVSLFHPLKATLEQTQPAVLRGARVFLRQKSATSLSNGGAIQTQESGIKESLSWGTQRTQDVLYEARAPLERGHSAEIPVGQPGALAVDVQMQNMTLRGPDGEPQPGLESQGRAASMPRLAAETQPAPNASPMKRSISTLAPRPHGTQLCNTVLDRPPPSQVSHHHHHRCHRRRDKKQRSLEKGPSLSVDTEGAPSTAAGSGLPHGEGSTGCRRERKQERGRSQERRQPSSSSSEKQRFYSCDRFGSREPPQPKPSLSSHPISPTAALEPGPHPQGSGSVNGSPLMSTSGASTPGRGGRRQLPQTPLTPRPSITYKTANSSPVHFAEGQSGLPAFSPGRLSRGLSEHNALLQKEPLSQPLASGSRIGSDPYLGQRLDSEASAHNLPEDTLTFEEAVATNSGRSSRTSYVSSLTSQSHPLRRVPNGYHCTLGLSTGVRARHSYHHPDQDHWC
# Rattus norvegicus [21] = assay: Antihyperalgesic activity was evaluated in rat (sn) paw pressure test after 45 min at a dose of 40 ug intracerebroventricularly
# Mus musculus [22] = assay: Analgesic activity was evaluated in mouse hotplate test; expressed as licking latency after 30 min of treatment at a dose of 40 ug intracerebroventricularly; format: functional; summary of the method: as §1
# Mus musculus [23] = species on record: Mus musculus; assay: Percentage analgesic efficacy when compared to morphine; format: functional; design: concentration or dose not given beside the values; summary of the method: as §2
# Rattus norvegicus [24] = assay: Antihyperalgesic activity was evaluated in rat (dx) paw pressure test after 30 min at a dose of 40 ug intracerebroventricularly
# Rattus norvegicus [25] = assay: Antihyperalgesic activity was evaluated in rat (dx) paw pressure test after 45 min at a dose of 40 ug intracerebroventricularly
# Mus musculus [26] = assay: Analgesic activity was evaluated in mouse hotplate test; expressed as licking latency after 45 min of treatment at a dose of 40 ug intracerebroventricularly; format: functional; summary of the method: as §1
# Rattus norvegicus [27] = assay: Antihyperalgesic activity was evaluated in rat (dx) paw pressure test after 60 min at a dose of 40 ug intracerebroventricularly
# Rattus norvegicus [28] = assay: Antihyperalgesic activity was evaluated in rat (sn) paw pressure test after 30 min at a dose of 40 ug intracerebroventricularly
# Mus musculus [29] = assay: Analgesic activity was evaluated in mouse hotplate test; expressed as licking latency after 15 min of treatment at a dose of 40 ug intracerebroventricularly; format: functional; summary of the method: as §1
# [30] = molecular target: Voltage-dependent N-type calcium channel subunit alpha-1B (Rattus norvegicus) (UniProt Q02294); assay: In vitro antagonism of N-type calcium channels expressed in PC12 cells was determined as the increase in intracellular calcium influx
# Rattus norvegicus [31] = assay: Antihyperalgesic activity was evaluated in rat (sn) paw pressure test after 60 min at a dose of 40 ug intracerebroventricularly
# Mus musculus [32] = assay: as §3; format: functional; remark: listed apart in the source
# Summary of the method: (§6)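 Male Swiss albino mice (23-30 g); icv injection under brief anaesthesia, 5 μL into the lateral ventricle, in saline or H2O/DMSO (2:1). Hot plate: latency to licking of fore or hind paws timed with a stopwatch before injection and every 15 min up to 60 min. Pretest scores below 12 or over 18 s rejected; cutoff 45 s.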
# Mus musculus [33] = assay: as §4; format: functional; summary of the method: as §6; remark: listed apart in the source
# Mus musculus [34] = assay: as §5; format: functional; summary of the method: as §6; remark: listed apart in the source
structure (smiles),measurement,setting,value
Cl.NC1CCN(C(=O)CCC(c2ccc(F)cc2)c2ccc(F)cc2)CC1,Activity,Mus musculus [1],24.6 s
same,Activity,Rattus norvegicus [2],62.3 g
same,Activity,Mus musculus [3],29.5 s
same,Activity,Rattus norvegicus [4],55.1 g
same,Activity,Mus musculus [5],34.1 s
same,Efficacy,Mus musculus [6],147%
same,Activity,Mus musculus [7],20.5 s
same,Activity,Mus musculus [8],23.9 s
same,Efficacy,Mus musculus [9],0%
same,Activity,Rattus norvegicus [10],54.7 g
same,Activity,Mus musculus [11],13.9 s
same,Activity,Mus musculus [12],16.1 s
same,Activity,Rattus norvegicus [13],59.3 g
same,Activity,Mus musculus [14],15.7 s
same,Activity,Rattus norvegicus [15],55.6 g
same,Activity,Rattus norvegicus [16],54.8 g
same,Activity,Mus musculus [17],31.7 s
same,Activity,Mus musculus [18],16.4 s
same,Activity,Mus musculus [19],14.3 s
same,IC50,[20],2400 nM
CNC(CC(C)C)C(=O)NC1CCN(C(=O)CCC(c2ccc(F)cc2)c2ccc(F)cc2)CC1.Cl (centres undefined),Activity,Rattus norvegicus [21],61.3 g
same,Latency,Mus musculus [22],20.7 s
same,Efficacy,Mus musculus [23],56%
same,Activity,Rattus norvegicus [24],28.1 g
same,Activity,Rattus norvegicus [25],33.4 g
same,Latency,Mus musculus [26],15.5 s
same,Activity,Rattus norvegicus [27],30.1 g
same,Activity,Rattus norvegicus [28],55.7 g
same,Latency,Mus musculus [29],21.5 s
same,IC50,[30],3000 nM
same,Activity,Rattus norvegicus [31],66.4 g
CN1CC[C@]23c4c5ccc(O)c4O[C@H]2[C@@H](O)C=C[C@H]3[C@H]1C5 [MORPHINE],Latency,Mus musculus [32],27.7 s
same,Latency,Mus musculus [33],28.6 s
same,Latency,Mus musculus [34],22.4 s
